In ChEMBL document CHEMBL1138812, “Synthesis and antiviral evaluation of polyhalogenated imidazole nucleosides: dimensional analogues of 2,5,6-trichloro-1-(beta-D-ribofuranosyl)benzimidazole” (J Med Chem, 2004):

Legend:
KB = assay: Concentration required to inhibit KB cell line growth was determined by crystal violet staining method; assay type: functional, cell-based; details: Homo sapiens
Outline: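 KB cells, 3000–5000 per well, incubated overnight at 37 °C, then compound added at six to eight concentrations in quadruplicate. Grown 48 h at 37 °C under CO2 (two population doublings), fixed in 95% ethanol, stained with 0.1% crystal violet, dye eluted with acidified ethanol, absorbance 570 nm. IC50 taken from linear regression of percent inhibition against log concentration.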

Human betaherpesvirus 5 = assay: Concentration required to inhibit plaque formation in human cytomegalovirus cultures was determined; assay type: functional, organism-based
Outline: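 HFF monolayers infected with about 100 pfu/cm² of HCMV Towne strain (plaque-purified P₀). After adsorption, compound (10 mg/mL DMSO stock, diluted in medium) added at four to eight concentrations in duplicate wells. After 7–10 days at 37 °C, cells fixed and stained with crystal violet and plaques counted microscopically. Percent plaque reduction versus drug-free wells, IC50 by regression against log concentration.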

Human alphaherpesvirus 1 = assay: Inhibitory activity against herpes simplex virus type-1 cultures was determined by ELISA assay; assay type: functional, organism-based
Outline: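 BSC-1 cells, 10000 per well in MEM(E) with 10% calf serum, incubated overnight at 37 °C. Drug added in quadruplicate with HSV-1 (KOS) at 100 pfu/well and incubated 3 days at 37 °C. Plates blocked, probed with HRP-conjugated rabbit anti-HSV-1 and developed with TMB; reaction stopped with H2SO4 and read at 450/570 nm. Percent absorbance reduction versus virus-only wells, IC50 by regression.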

HFF = assay: Concentration required to inhibit stationary human HFF cell line growth was determined by microscopy examination; assay type: functional, cell-based
Outline: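 Toxicity judged by microscopic inspection of uninfected stationary HFF cells in the HCMV plaque assay, scored at the time plaques were counted. Results come from duplicate experiments. IC50 from linear regression of percent inhibition against log concentration.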

SMILES | IC50 (KB) [µM] | IC50 (Human betaherpesvirus 5) [µM] | IC50 (Human alphaherpesvirus 1) [µM] | IC50 (HFF) [µM]
OCC1OC(n2c(Br)nc(Cl)c2Cl)[C@@H](O)C1O (some centres not stated) | > 100 | > 100 | > 100 | > 100
OCCOCn1c(Cl)nc(Cl)c1Cl | 25 | > 100 | 35 | 45
OCCOCn1c(Br)nc(Cl)c1Cl | > 100 | > 100 | > 100 | > 100
OCC(CO)OCn1c(Cl)nc(Cl)c1Cl | 25 | > 100 | 30 | > 100
OCC1OC(n2c(Br)nc(Br)c2Br)[C@@H](O)C1O (some centres not stated) | 90 | 32 | > 100 | > 100
OCCOCn1c(Br)nc(Br)c1Br | > 100 | > 100 | > 100 | > 100
Clc1nc(Cl)c(Cl)[nH]1 |  | 30 |  | 75
OC[C@H]1O[C@@H](n2c(Br)nc(Cl)c2Cl)[C@H](O)[C@@H]1O | > 100 | > 100 | > 100 | > 100
OC[C@H]1O[C@@H](n2c(Br)nc(Br)c2Br)[C@H](O)[C@@H]1O | 65 | 30 | 60 | 100
OC[C@H]1O[C@@H](n2c(Cl)nc(Cl)c2Cl)[C@H](O)[C@@H]1O | > 100 | > 100 | > 100 | > 100
OC[C@H]1O[C@@H](n2c(Cl)nc(Cl)c2Cl)[C@H](O)[C@H]1O | > 100 | > 100 | 50 | > 100
OC[C@H]1O[C@@H](n2c(Br)nc(Cl)c2Cl)[C@H](O)[C@H]1O | > 100 | > 100 | > 100 | > 100
OC[C@H]1O[C@@H](n2c(Br)nc(Br)c2Br)[C@H](O)[C@H]1O | > 100 | > 100 | > 100 | > 100
OC[C@H]1O[C@@H](n2cnc3cc(Cl)c(Cl)cc32)[C@@H](O)[C@H]1O | 36 | 42 | 30 | 24
OCC(CO)OCn1c(Br)nc(Cl)c1Cl | > 100 | > 100 | > 100 | > 100
Clc1nc(Br)[nH]c1Cl |  | 41 |  | > 100
OCC(CO)OCn1c(Br)nc(Br)c1Br | > 100 | > 100 | > 100 | > 100
Brc1nc(Br)c(Br)[nH]1 |  | 37 |  | 75
OC[C@H]1O[C@@H](n2c(Br)nc3cc(Cl)c(Cl)cc32)[C@H](O)[C@@H]1O | > 100 | 0.7 |  | 
OC[C@H]1O[C@@H](n2c(Cl)nc3cc(Cl)c(Cl)cc32)[C@H](O)[C@@H]1O | > 100 |  |  | 
OC[C@H]1OC(n2cnc(Br)c2Br)[C@H](O)[C@@H]1O (some centres not stated) | > 100 | > 100 | > 100 | > 100
OC[C@H]1OC(n2c(Cl)nc3cc4cc(Cl)c(Cl)cc4nc32)[C@H](O)[C@@H]1O (some centres not stated) |  | 18 | 90 | 
OC[C@H]1OC(n2cnc(Cl)c2Cl)[C@H](O)[C@@H]1O (some centres not stated) | > 100 | > 100 | > 100 | > 100
OC[C@H]1OC(n2c(Cl)nc3cc4cc(Cl)c(Cl)cc4cc32)[C@H](O)[C@@H]1O (some centres not stated) |  | 2 |  | 
OC[C@H]1OC(n2c(Cl)nc3nc4cc(Cl)c(Cl)cc4cc32)[C@H](O)[C@@H]1O (some centres not stated) |  | 2 | 70 | 
